Source: PubChem BioAssay
KCNK3 inh: human KCNK3 channel inhibition, primary screen. CHO-KCNK3 thallium flux, FluxOR fluorescence; hits give low values. B-score at 10 µM. 340,000 tested, 0.84% active;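 active = B-score under library mean minus 4 SD, starting fluorescence ratio at most library mean plus 5 SD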;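 also: more negative B-score means stronger inhibition of thallium flux through KCNK3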
hERG protect: hERG (human) protection from proarrhythmic block; Q12809; CHO-hERG, FluxOR thallium flux, dofetilide IC70 present; activation (rescue from dofetilide block), less the hit threshold, % at 10 µM; 310,000 tested, 0.51% active; AID 1511;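 active = activation above the mean of controls blocked by dofetilide plus 5 SD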;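 also: thallium influx through hERG after potassium depolarization seen as dye fluorescence rise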
KCNQ1 act: human KCNQ1 channel potentiation or activation. P51787. 310,000 tested, 0.35% active. B-score at 10 µM. CHO-K1 KCNQ1, thallium flux FluxOR fluorescence; hits give high values;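 active = fluorescence ratio B-score, a plate-corrected score, at least three library SD, with initial intensity B-score within 5 SD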
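System: CHO-K1 cells stably expressing KCNQ1 / Medium: assay buffer for compound exposure, DMSO matched across wells / Reagent: thallium- and potassium-containing depolarizing buffer / Compound: one concentration, matched DMSO / Incubation: 20 min compound pretreatment at room temperature / Measured by: kinetic FluxOR fluorescence, 10 s baseline plus 110 s post-stimulus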
KCNQ1 inh: blocks the human KCNQ1 potassium channel. AID 2642. 310,000 tested, 1.3% active. P51787. B-score at 10 µM. CHO-K1 KCNQ1, FluxOR thallium flux fluorescence; hits give high values;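 active = compounds whose thallium flux B-score, printed positive for inhibition, exceeds three library SD while starting fluorescence stays within three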;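 also: channel opened by potassium depolarization with thallium stimulus after 20 min compound exposure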
KCNK9 inh: inhibitors of human KCNK9 two-pore domain potassium channel | Q9NPC2 | AID 488922 | HEK293 KCNK9, FluxOR thallium flux fluorescence; hits give low values | B-score at 10 µM | 310,000 tested, 1.2% active;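 active = ratio B-score over 3 SD below the library mean, with starting fluorescence within 5 SD of its mean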;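 also: negative B-score means less thallium flux so channel inhibition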
Target sequence (Q9NPC2 whole entry, looked up, the tested form may be a part): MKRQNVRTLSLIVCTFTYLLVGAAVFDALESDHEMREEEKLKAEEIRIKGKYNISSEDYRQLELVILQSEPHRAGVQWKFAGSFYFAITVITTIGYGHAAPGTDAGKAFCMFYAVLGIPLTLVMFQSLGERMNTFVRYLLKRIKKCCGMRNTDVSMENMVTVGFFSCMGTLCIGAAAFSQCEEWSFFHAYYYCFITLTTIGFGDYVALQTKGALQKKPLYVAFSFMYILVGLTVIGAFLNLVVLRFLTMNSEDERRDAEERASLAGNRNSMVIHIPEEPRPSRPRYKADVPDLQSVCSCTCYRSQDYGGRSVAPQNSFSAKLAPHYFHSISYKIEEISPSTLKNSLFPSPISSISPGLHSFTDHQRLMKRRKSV
Kir21 block: blocks the mouse Kir2.1 inward-rectifier potassium channel | HEK293-Kir2.1, FluxOR thallium flux fluorescence; hits give low values | B-score at 10 µM | 310,000 tested, 0.85% active;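 active = fluorescence ratio B-score at or below minus 3 SD of library scores, with starting-brightness B-score within 2 SD, cut at about -4.2 in these data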;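 also: channel flux triggered by added potassium and thallium sulfate stimulus; B-score of peak minus minimum fluorescence over baseline after thallium stimulus; more negative B-score means stronger Kir2.1 block with less thallium influx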
An asterisk follows results filed as active. Hits are enriched below; roughly 3.7% of the tested compounds scored in any of these assays.

CN1CCCN(C(=O)COc2cccc(C(F)(F)F)c2)CC1 was read as KCNK3 inh inactive, hERG protect 1, KCNQ1 act inactive, KCNQ1 inh inactive, KCNK9 inh inactive and Kir21 block -0.04.
Screening CC(=O)c1ccc(OC(C)C)c(Cc2c(O)[nH]c(=S)[nH]c2=O)c1 returned KCNK3 inh inactive, hERG protect -15, KCNQ1 act inactive, KCNQ1 inh inactive, KCNK9 inh inactive and Kir21 block -0.65.
For Cc1cc[n+](Cc2ccccc2)cc1 the results were KCNK3 inh inactive, hERG protect -2, KCNQ1 act inactive, KCNQ1 inh inactive, KCNK9 inh inactive and Kir21 block 0.02.
CC/C(=C\C=C\[C@@H]1C=C[C@@H]2CCC[C@H]2[C@@H]1C(=O)c1ccc[nH]1)[C@@H]1O[C@@H]([C@@H](C)C(=O)O)CC[C@@H]1C was read as hERG protect 74*, KCNQ1 act 38*, KCNQ1 inh inactive, KCNK9 inh inactive and Kir21 block -0.5.
Screening CCCCn1c(=O)c(C=Nc2cc([N+](=O)[O-])ccc2OC)c(O)n(CCCCl)c1=O returned KCNK3 inh inactive, hERG protect -4, KCNQ1 act inactive, KCNQ1 inh inactive, KCNK9 inh inactive and Kir21 block 0.75.
`CCCCCn1c(=O)c(C(=O)NCc2ccncc2)c(O)c2ccccc21` gave KCNK3 inh inactive, hERG protect -6, KCNQ1 act inactive, KCNQ1 inh 8*, KCNK9 inh -7.9* and Kir21 block 1.4.
For CN(C(=O)Oc1cccc2ccccc12)C1C=CCC1 (stereo not given) the results were KCNK3 inh inactive.
Screening CCCCCSc1cc(OC)c(CCNC)cc1OC returned KCNK3 inh inactive, hERG protect -6, KCNQ1 act inactive, KCNQ1 inh inactive, KCNK9 inh inactive and Kir21 block -8.9*.
For O=[N+]([O-])c1oc2ccc3ccccc3c2c1CCO the results were KCNK3 inh inactive.
`CCN(CC)c1ccc(/C=C2\C(=O)NC(=S)N(C)C2=O)o1` gave KCNK3 inh inactive, hERG protect -7, KCNQ1 act inactive, KCNQ1 inh 7*, KCNK9 inh inactive and Kir21 block -2.4.
For Clc1ccccc1C1NCc2ccccc2-n2cccc21 (stereo not given) the results were KCNK3 inh inactive, hERG protect -27, KCNQ1 act inactive, KCNQ1 inh inactive, KCNK9 inh inactive and Kir21 block -5.2*.
For CC(=O)O[C@H]1CCC2C3CC[C@H]4[C@@H](O)[C@H](O)CC[C@]4(C)C3CC[C@@]21C (stereo not given in full) the results were KCNK3 inh inactive.
`O=C(COc1ccc(Br)cc1)N1CCN(Cc2ccc3c(c2)OCO3)CC1` gave KCNK3 inh inactive, hERG protect 3, KCNQ1 act inactive, KCNQ1 inh inactive, KCNK9 inh inactive and Kir21 block -2.4.
Screening CN1CCc2cccc(Cl)c2CC1 returned KCNK3 inh inactive.
`CCC(=O)OC1(Cc2ccc(CC)cc2)CC(C)N(C)CC1C` (stereo not given) gave KCNK3 inh inactive, hERG protect -9, KCNQ1 act inactive, KCNQ1 inh inactive, KCNK9 inh inactive and Kir21 block -1.4.
Screening Cn1cccc1/C=C1/C(=O)NC(=S)N(Cc2ccc(F)cc2)C1=O returned KCNK3 inh inactive, hERG protect -15, KCNQ1 act inactive, KCNQ1 inh inactive, KCNK9 inh inactive and Kir21 block -0.01.
`S=C(NC1CCCCC1)N1CCC(c2cnc[nH]2)CC1` gave KCNK3 inh inactive, hERG protect -6, KCNQ1 act inactive, KCNQ1 inh inactive, KCNK9 inh inactive and Kir21 block 1.2.
`CCc1c(C)nc(N)nc1N1N=C1SCCOc1ccccc1` gave KCNK3 inh inactive, hERG protect 8.2*, KCNQ1 act inactive, KCNQ1 inh inactive, KCNK9 inh inactive and Kir21 block 1.3.
Screening COC(=O)C1=C(c2ccc(OCc3ccccc3)cc2)C[C@@H]2CC[C@H]1N2C(=O)NC1CCN(Cc2ccccc2)CC1 returned KCNK3 inh inactive.
Screening C(#CCN1CCOCC1)COCC#Cc1ccccc1 returned KCNK3 inh inactive, hERG protect 5.3*, KCNQ1 act inactive, KCNQ1 inh inactive, KCNK9 inh inactive and Kir21 block -2.2.
Screening COC(=O)C1=C(c2ccc(Cl)c(C(F)(F)F)c2)C[C@@H]2CC[C@H]1N2C(=O)NCCOc1ccccc1Cl returned KCNK3 inh inactive.
Screening CC12Cc3cnoc3C=C1CCC1C2CCC2(C)C1CCC2(C)O (stereo not given) returned KCNK3 inh inactive.
For CCCCCCCSc1cc(OC)c(CCNC)cc1OC the results were KCNK3 inh inactive, hERG protect -14, KCNQ1 act inactive, KCNQ1 inh inactive, KCNK9 inh inactive and Kir21 block -9.8*.
Screening Oc1cccc2nc3ccccc3nc12 returned KCNK3 inh inactive, hERG protect -1, KCNQ1 act inactive, KCNQ1 inh inactive, KCNK9 inh inactive and Kir21 block 1.1.
O=[N+]([O-])c1cc(F)c(N2CCCC2)cc1Br was read as KCNK3 inh inactive, hERG protect -8, KCNQ1 act inactive, KCNQ1 inh 6*, KCNK9 inh inactive and Kir21 block -1.3.
For CC(=O)c1ccc(NC2=NCCCS2)cc1 the results were KCNK3 inh inactive, hERG protect -6, KCNQ1 act inactive, KCNQ1 inh inactive, KCNK9 inh inactive and Kir21 block 0.27.
c1ccc2c(c1)CC1CNCc3cccc(c31)S2 (stereo not given) was read as KCNK3 inh inactive, hERG protect -8, KCNQ1 act inactive, KCNQ1 inh inactive, KCNK9 inh inactive and Kir21 block -8.1*.
CN1CC(C(=O)c2ccc(Cl)cc2)C(c2ccc(Cl)cc2Cl)C1 (stereo not given) was read as KCNK3 inh inactive, hERG protect -16, KCNQ1 act inactive, KCNQ1 inh inactive, KCNK9 inh inactive and Kir21 block -5*.
O=c1[nH]c(=S)[nH]c(O)c1/C=C1/C=c2ccccc2=N1 was read as KCNK3 inh inactive, hERG protect 45*, KCNQ1 act inactive, KCNQ1 inh inactive, KCNK9 inh inactive and Kir21 block -0.72.
